Columns and labels:
U-87 MG [1] = test: Antiproliferative activity against human U-87 MG cells assessed as reduction in cell viability measured after 24 to 48 hrs by MTT assay; type: functional, cell-based, U-87MG ATCC
How it was run: (§1)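 Cells seeded per well 24 h before treatment: HEK293 at 5.10^4, MCF7 at 4.10^4, U87MG at 10^5. Compounds were dissolved in DMSO (less than 1%) and diluted in DMEM, then incubated 24 and 48 h. Cells were washed with D-PBS and given MTT (from a 5 mg/mL stock) for 4 h, dissolved in DMSO, read at 540 nm. % viability = sample/control absorbance ×100. At least three independent experiments.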

HEK293 = test: Cytotoxicity against HEK293 cells assessed as reduction in cell viability measured after 24 to 48 hrs by MTT assay; type: cell-based; details: Homo sapiens; how it was run: as §1
U-87 MG [2] = test: Antiproliferative activity against human U-87 MG cells assessed as cell viability at 5 uM measured after 24 to 48 hrs by MTT assay relative to control; type: functional, U-87MG ATCC; details: time 24-48 hrs, read-out: Activity; how it was run: as §1
U-87 MG [3] = test: Antiproliferative activity against human U-87 MG cells assessed as cell viability at 10 uM measured after 24 to 48 hrs by MTT assay relative to control; type: functional, U-87MG ATCC; details: time 24-48 hrs, read-out: Activity; how it was run: as §1
U-87 MG [4] = test: Antiproliferative activity against human U-87 MG cells assessed as cell viability at 50 uM measured after 24 to 48 hrs by MTT assay relative to control; type: functional, U-87MG ATCC; details: time 24-48 hrs, read-out: Activity; how it was run: as §1
U-87 MG [5] = test: Antiproliferative activity against human U-87 MG cells assessed as cell viability at 100 uM measured after 24 to 48 hrs by MTT assay relative to control; type: functional, U-87MG ATCC; details: time 24-48 hrs, read-out: Activity; how it was run: as §1
MCF7 = test: Antiproliferative activity against human MCF7 cells assessed as reduction in cell viability measured after 24 to 48 hrs by MTT assay; type: functional, cell-based; how it was run: as §1
[6] = molecular target: T1, Adenosine receptor A1 (Homo sapiens) (UniProt P30542); test: Displacement of [3H]DPCPX from recombinant human A1 adenosine receptor expressed in CHO cell membranes at 1 uM measured after 60 mins by liquid scintillation counting method relative to control; details: Membrane
T1 sequence (whole entry): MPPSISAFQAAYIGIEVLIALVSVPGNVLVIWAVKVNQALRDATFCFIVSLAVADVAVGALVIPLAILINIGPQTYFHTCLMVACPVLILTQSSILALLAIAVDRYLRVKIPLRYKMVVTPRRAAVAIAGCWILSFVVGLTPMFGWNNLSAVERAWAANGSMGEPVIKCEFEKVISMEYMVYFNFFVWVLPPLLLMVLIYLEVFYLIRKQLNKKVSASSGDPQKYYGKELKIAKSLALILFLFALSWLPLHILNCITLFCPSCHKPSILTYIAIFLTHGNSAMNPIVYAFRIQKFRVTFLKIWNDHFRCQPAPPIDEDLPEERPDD
How it was run: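 Membranes from CHO cells expressing recombinant hA1 (40 μg/tube) were incubated with 2 nM [3H]DPCPX and test compound at 1 μM in 50 mM Tris-HCl (pH 7.4, 10 mM MgCl2) for 60 min at 25°C. Bound radioligand was separated by GF/B filtration and counted by liquid scintillation. Results are given as percent inhibition of specific binding.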

[7] = molecular target: Adenosine receptor A2a (Homo sapiens) (UniProt P29274); test: Displacement of [3H]ZM241385 from recombinant human A2A adenosine receptor expressed in HEK293 cell membranes at 1 uM measured after 60 mins by liquid scintillation counting method relative to control; details: Membrane
Sequence of Adenosine receptor A2a (Homo sapiens) (P29274 whole entry): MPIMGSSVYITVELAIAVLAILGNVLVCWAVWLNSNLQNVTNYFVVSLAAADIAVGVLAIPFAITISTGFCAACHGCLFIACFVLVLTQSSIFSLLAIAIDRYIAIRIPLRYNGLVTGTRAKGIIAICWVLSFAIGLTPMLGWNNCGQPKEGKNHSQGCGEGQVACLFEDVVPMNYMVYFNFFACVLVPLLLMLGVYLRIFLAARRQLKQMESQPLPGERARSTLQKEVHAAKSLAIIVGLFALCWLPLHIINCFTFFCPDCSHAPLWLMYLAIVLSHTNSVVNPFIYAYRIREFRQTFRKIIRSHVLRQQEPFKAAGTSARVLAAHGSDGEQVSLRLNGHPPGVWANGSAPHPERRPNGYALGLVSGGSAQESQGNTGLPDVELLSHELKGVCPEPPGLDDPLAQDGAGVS
How it was run: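 HEK293 membranes expressing hA2A (20 μg/tube) were incubated with 15 nM [3H]ZM241385 and 1 μM test compound for 60 min at 25°C in 50 mM Tris-HCl, pH 7.4, 10 mM MgCl2. The reaction was stopped by GF/B filtration, followed by scintillation counting. Read-out was percent inhibition of specific binding.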

[8] = molecular target: 3',5'-cyclic-AMP phosphodiesterase 4B (Homo sapiens, UniProt Q07343); test: Inhibition of recombinant human PDE4B using […] as substrate measured after 90 mins by colorimetric assay
Sequence of 3',5'-cyclic-AMP phosphodiesterase 4B (Q07343 whole entry): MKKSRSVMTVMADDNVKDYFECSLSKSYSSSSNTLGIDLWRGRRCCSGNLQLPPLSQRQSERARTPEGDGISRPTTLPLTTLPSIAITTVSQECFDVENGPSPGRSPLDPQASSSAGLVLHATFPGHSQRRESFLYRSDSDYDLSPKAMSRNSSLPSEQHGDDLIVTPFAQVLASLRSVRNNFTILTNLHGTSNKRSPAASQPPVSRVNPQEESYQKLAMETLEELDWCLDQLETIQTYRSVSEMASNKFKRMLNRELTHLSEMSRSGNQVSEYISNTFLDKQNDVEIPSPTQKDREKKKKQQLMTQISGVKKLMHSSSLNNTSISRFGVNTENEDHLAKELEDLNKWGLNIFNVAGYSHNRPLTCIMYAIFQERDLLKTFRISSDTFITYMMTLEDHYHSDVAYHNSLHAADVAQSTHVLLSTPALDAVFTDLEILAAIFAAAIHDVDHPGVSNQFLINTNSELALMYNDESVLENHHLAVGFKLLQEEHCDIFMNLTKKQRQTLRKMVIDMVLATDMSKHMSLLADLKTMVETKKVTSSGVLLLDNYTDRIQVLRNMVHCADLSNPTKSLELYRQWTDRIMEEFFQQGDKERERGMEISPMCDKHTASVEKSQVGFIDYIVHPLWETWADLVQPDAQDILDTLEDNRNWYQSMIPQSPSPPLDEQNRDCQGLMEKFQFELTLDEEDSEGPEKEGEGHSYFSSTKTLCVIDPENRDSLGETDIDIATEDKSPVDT
How it was run: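 Recombinant human PDE4 was incubated with 0.5 μM 5′-cGMP plus 5′-nucleotidase for 90 min at 30°C. The reaction was stopped with termination buffer for 20 min at room temperature, and released phosphate was read at OD 620 nm. IC50 was determined from 6 inhibitor concentrations. Compound stocks were in DMSO (less than 1%), with at least triplicate runs, mean ± SD.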

[9] = Cytotoxicity against HEK293 cells assessed as cell viability at 100 uM measured after 24 to 48 hrs by MTT assay relative to control; type: cell-based; details: human, HEK293 cells, time 24-48 hrs, read-out: Activity; how it was run: as §1

IC50 (U-87 MG [1])	IC50 (MCF7)	inhibition [6]	inhibition [7]	IC50 [8]	Structure (SMILES)	IC50 (HEK293)	viability at 5 µM (U-87 MG [2])	viability at 10 µM (U-87 MG [3])	viability at 50 µM (U-87 MG [4])	viability at 100 µM (U-87 MG [5])	viability at 100 µM [9]
53 µM	–	–	–	–	Cc1nc(-c2ccc(Cl)cc2)sc1C(=O)CSc1nc(-c2ccc(Cl)cc2)c(C#N)c(=O)[nH]1	75.1 µM	99%	98.4%	60%	12.8%	–
25.3 µM	–	–	–	–	COc1ccc(-c2nc(C)c(C(=O)CSc3nc(-c4ccc(OC)cc4)c(C#N)c(=O)[nH]3)s2)cc1	–	97%	80.3%	32.6%	11.5%	> 50%
35.5 µM	–	–	–	–	COc1ccc(-c2nc(SCC(=O)c3sc(-c4ccc(Cl)cc4)nc3C)[nH]c(=O)c2C#N)cc1	–	92.1%	88.3%	46.3%	16.6%	> 50%
83.9 µM	–	–	–	–	Cc1nc(-c2ccc(Cl)cc2)sc1C(=O)CSc1nc(-c2ccc(Cl)c(Cl)c2)c(C#N)c(=O)[nH]1	46.9 µM	101%	97.1%	93.9%	36.5%	–
55.5 µM	–	–	–	–	Cc1nc(-c2ccc(Cl)cc2)sc1C(=O)CSc1nc(-c2ccc3c(c2)OCO3)c(C#N)c(=O)[nH]1	81.4 µM	101%	95%	68.3%	9.91%	–
57.2 µM	–	–	–	–	COc1ccc(-c2nc(C)c(C(=O)CSc3nc(-c4ccccc4)c(C#N)c(=O)[nH]3)s2)cc1	–	99%	90.9%	72.5%	10.9%	> 50%
65 µM	–	–	–	–	Cc1nc(-c2ccccc2)sc1C(=O)CSc1nc(-c2ccc(Cl)c(Cl)c2)c(C#N)c(=O)[nH]1	85.1 µM	98.6%	92.5%	75.3%	24.4%	–
43.4 µM	–	–	–	–	Cc1nc(-c2ccccc2)sc1C(=O)CSc1nc(-c2ccc(Cl)cc2)c(C#N)c(=O)[nH]1	–	90.9%	85.2%	63.4%	22.5%	> 50%
28.9 µM	30.1 µM	9.5%	6.5%	> 100 µM	Cc1nc(-c2ccccc2)sc1C(=O)CSc1nc(N)c(C#N)c(-c2ccccc2)n1	46.7 µM	103%	93%	26.3%	–	–
59.7 µM	–	–	–	–	COc1cccc(-c2nc(SCC(=O)c3sc(-c4ccccc4)nc3C)[nH]c(=O)c2C#N)c1	90.2 µM	99%	90.2%	80.3%	21.8%	–
78.9 µM	–	–	–	–	COc1ccc(-c2nc(C)c(C(=O)CSc3nc(-c4cccc(Cl)c4)c(C#N)c(=O)[nH]3)s2)cc1	–	95.7%	90.6%	83.4%	40.6%	> 50%
65.3 µM	–	–	–	–	COc1ccc(-c2nc(C)c(C(=O)CSc3nc(-c4ccc5c(c4)OCO5)c(C#N)c(=O)[nH]3)s2)cc1	–	100%	88.3%	83.2%	22.9%	> 50%
40.1 µM	–	–	–	–	Cc1nc(-c2ccc(Cl)cc2)sc1C(=O)CSc1nc(-c2cccc(Cl)c2)c(C#N)c(=O)[nH]1	30.1 µM	80.2%	95.2%	52.6%	12.5%	–

Second part, the compound before the results:

Structure (SMILES)	IC50 (U-87 MG [1])	IC50 (MCF7)	inhibition [6]	inhibition [7]	IC50 [8]	IC50 (HEK293)	viability at 5 µM (U-87 MG [2])	viability at 10 µM (U-87 MG [3])	viability at 50 µM (U-87 MG [4])	viability at 100 µM (U-87 MG [5])	viability at 100 µM [9]
COc1ccc(-c2nc(C)c(C(=O)CSc3nc(N)c(C#N)c(-c4ccc(Cl)cc4)n3)s2)cc1	4.54 µM	11.2 µM	1.1%	-7.1%	0.97 µM	39.2 µM	51.4%	44%	23.1%	3.9%	–
Cc1nc(-c2ccccc2)sc1C(=O)CSc1nc(-c2ccc3c(c2)OCO3)c(C#N)c(=O)[nH]1	33.7 µM	–	–	–	–	–	93.4%	84.2%	42.6%	18.7%	> 50%
COc1ccc(-c2nc(SCC(=O)c3sc(-c4ccc(Cl)cc4)nc3C)nc(N)c2C#N)cc1	10.6 µM	10.1 µM	1.2%	–	18.1 µM	–	69.7%	64.5%	17.8%	0.79%	> 50%
Cc1nc(-c2ccc(Cl)cc2)sc1C(=O)CSc1nc(-c2ccccc2)c(C#N)c(=O)[nH]1	27.6 µM	–	–	–	–	–	88.9%	83.1%	41.6%	11.4%	> 50%
COc1ccc(-c2nc(C)c(C(=O)CSc3nc(-c4cccc(OC)c4)c(C#N)c(=O)[nH]3)s2)cc1	15.3 µM	–	–	–	–	95.4 µM	71.3%	66.7%	43.2%	12.4%	–
COc1ccc(-c2nc(C)c(C(=O)CSc3nc(-c4ccc(Cl)c(Cl)c4)c(C#N)c(=O)[nH]3)s2)cc1	68.5 µM	–	–	–	–	45.6 µM	101%	88.6%	78.4%	31.1%	–
CC(C)Cn1c(=O)n(C)c(=O)c2[nH]cnc21 [ISOBUTYLMETHYLXANTHINE]	–	–	–	–	14.3 µM	–	–	–	–	–	–
COc1ccc(-c2nc(SCC(=O)c3sc(-c4ccc(Cl)cc4)nc3C)[nH]c(=O)c2C#N)cc1OC	38.6 µM	–	–	–	–	–	93.4%	83.3%	59.8%	18.7%	> 50%
COc1cccc(-c2nc(SCC(=O)c3sc(-c4ccc(Cl)cc4)nc3C)[nH]c(=O)c2C#N)c1	41 µM	–	–	–	–	77.9 µM	96.6%	89.7%	47.6%	8.54%	–
COc1ccc(-c2nc(C)c(C(=O)CSc3nc(-c4ccc(Cl)cc4)c(C#N)c(=O)[nH]3)s2)cc1	45.9 µM	–	–	–	–	63 µM	102%	92.7%	48%	2.85%	–
Cc1nc(-c2ccccc2)sc1C(=O)CSc1nc(-c2ccccc2)c(C#N)c(=O)[nH]1	56.6 µM	–	–	–	–	93.5 µM	92.1%	87.5%	77.5%	9.23%	–
COc1ccc(-c2nc(SCC(=O)c3sc(-c4ccccc4)nc3C)[nH]c(=O)c2C#N)cc1	48.4 µM	–	–	–	–	76.2 µM	97.3%	90.4%	52.1%	1.08%	–
Cc1nc(-c2ccccc2)sc1C(=O)CSc1nc(N)c(C#N)c(-c2ccc(Cl)cc2)n1	10.8 µM	20.2 µM	–	-9.9%	32.3 µM	–	62.9%	58.8%	44.3%	17.1%	> 50%
Cc1nc(-c2ccccc2)sc1C(=O)CSc1nc(-c2cccc(Cl)c2)c(C#N)c(=O)[nH]1	28.2 µM	–	–	–	–	–	86.9%	83.7%	50.6%	10%	> 50%

— ChEMBL document CHEMBL4706654, “Novel cyanothiouracil and cyanothiocytosine derivatives as concentration-dependent selective inhibitors of U87MG glioblastomas: Adenosine receptor binding and potent PDE4 inhibition” (Eur J Med Chem, 2021)
